The nature of test [1]: Displacement of [3H]AL-11 from IRAP of CHO-K1 cell membrane preincubated for 40 mins in presence of 30 mM EDTA and 600 uM 1,10-Phenantrone after 30 mins by scintillation counting. The format is cell membranes, Cricetulus griseus. In outline:
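Chelators EDTA (5 mM final) and 1,10-phenanthroline (100 μM final) were present both in the 40 min, 37 °C preincubation of CHO-K1 membranes (4 × 10⁵ cells, 50 mM Tris-HCl pH 7.4) with compound (10⁻⁹–10⁻⁵ M) and during the binding step. Binding was 30 min at 37 °C with 3 nM [³H]AL-11, with unlabeled Ang IV for nonspecific binding. Read-out was GF/B filtration and β-counting, ≥2 experiments in duplicate. IC50 came from nonlinear regression and Ki via Cheng–Prusoff.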

The nature of test [2]: Displacement of [3H]AL-11 from IRAP of CHO-K1 cell membrane after 30 mins by scintillation counting in presence of 30 mM EDTA and 600 uM 1,10-Phenantrone. In kind it is cell membranes, Cricetulus griseus. In outline: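 CHO-K1 membranes with endogenous IRAP (4 × 10⁵ cells) in 50 mM Tris-HCl pH 7.4 buffer were preincubated 40 min at 37 °C with compound (10⁻⁹–10⁻⁵ M final) without chelators. [³H]AL-11 (3 nM final) was then added with EDTA/1,10-Phe (final 5 mM/100 μM) for 30 min at 37 °C. Unlabeled Ang IV defined nonspecific binding. Bound radioactivity was collected on BSA-soaked GF/B filters and β-counted. Runs were ≥2× in duplicate. IC50 came from nonlinear regression and Ki from Cheng–Prusoff using the [³H]AL-11 KD.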
For orientation: In a radioligand displacement assay an active substance lowers the binding of a labelled ligand.

Another test addresses Aminopeptidase N (Homo sapiens, UniProt P15144). Description: Inhibition of catalytic activity of recombinant human AP-N transfected in human HEK-293 cells assessed as cleavage of substrate L-leucine-p-nitroanilide to L-leucine and p-nitroaniline measured every 5 mins for 10 to 50 mins by spectrophotometric analysis. The format is cell-based, HEK293.

Each structure is given as a SMILES string.

Aminopeptidase N, sequence (P15144 whole entry): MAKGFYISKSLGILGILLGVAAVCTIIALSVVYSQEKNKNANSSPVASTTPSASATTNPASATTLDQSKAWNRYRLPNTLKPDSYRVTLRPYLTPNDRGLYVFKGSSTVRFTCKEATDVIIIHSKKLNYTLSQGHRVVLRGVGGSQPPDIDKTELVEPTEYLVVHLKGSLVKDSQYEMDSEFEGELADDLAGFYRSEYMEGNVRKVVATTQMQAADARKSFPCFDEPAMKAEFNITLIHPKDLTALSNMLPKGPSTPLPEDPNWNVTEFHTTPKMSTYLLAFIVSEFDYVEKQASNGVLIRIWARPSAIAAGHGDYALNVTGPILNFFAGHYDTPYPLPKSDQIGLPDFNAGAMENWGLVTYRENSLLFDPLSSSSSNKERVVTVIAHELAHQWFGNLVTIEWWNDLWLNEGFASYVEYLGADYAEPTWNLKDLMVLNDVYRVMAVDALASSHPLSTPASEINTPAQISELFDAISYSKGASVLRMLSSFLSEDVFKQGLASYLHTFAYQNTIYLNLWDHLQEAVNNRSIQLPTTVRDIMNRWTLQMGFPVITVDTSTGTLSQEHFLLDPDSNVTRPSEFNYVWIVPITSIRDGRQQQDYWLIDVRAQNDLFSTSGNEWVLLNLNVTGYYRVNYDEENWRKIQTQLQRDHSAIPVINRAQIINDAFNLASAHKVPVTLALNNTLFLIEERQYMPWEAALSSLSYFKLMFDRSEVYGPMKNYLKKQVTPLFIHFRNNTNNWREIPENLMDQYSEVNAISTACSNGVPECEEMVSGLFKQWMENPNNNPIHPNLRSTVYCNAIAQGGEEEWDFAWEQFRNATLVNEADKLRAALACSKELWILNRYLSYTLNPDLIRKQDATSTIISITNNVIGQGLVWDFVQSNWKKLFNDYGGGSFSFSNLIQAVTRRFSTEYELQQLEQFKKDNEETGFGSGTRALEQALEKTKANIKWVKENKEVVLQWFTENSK

In the case of `N[C@H]1CCCCCC[C@@H](C(=O)NCc2ccccc2CC(=O)O)NC(=O)[C@H](Cc2ccc(O)cc2)NC1=O`, the values for the inhibitory constant (Ki) in test [1] and in test [2] were 631 nM and 28.9 nM, respectively.

As to `N[C@H]1CCCCCCC[C@@H](C(=O)NCc2ccccc2CC(=O)O)NC(=O)[C@H](Cc2ccc(O)cc2)NC1=O`, the Ki in test [1] was 517 nM; in test [2] it was 12.5 nM.

On to `CN1C(=O)[C@@H](N)CCCC/C=C/C[C@@H](C(=O)NCc2ccccc2)NC(=O)[C@@H]1Cc1ccc(O)cc1`, for which the Ki at Aminopeptidase N was greater than 100000 nM.

Take `CN1C(=O)[C@@H](N)CCC/C=C\CC[C@@H](C(=O)NCc2ccccc2)NC(=O)[C@@H]1Cc1ccc(O)cc1`: the inhibition constant Ki at Aminopeptidase N is greater than 100000 nM.

As for `N[C@H]1CC/C=C/CC[C@@H](C(=O)NCc2ccccc2CC(=O)O)NC(=O)C[C@H](Cc2ccc(O)cc2)NC1=O`, the Ki in test [1] was 74.2 nM; in test [2] it was 9.8 nM.

For the compound `N[C@H]1CC/C=C/CC[C@@H](C(=O)NCc2ccccc2CC(=O)O)NC(=O)[C@H](Cc2ccc(O)cc2)NC1=O`, the inhibition constant (Ki) in test [1] was 450 nM; in test [2] it was 36.8 nM.

Take `N[C@H]1CC/C=C/CC[C@@H](C(=O)NCc2ccccc2)NC(=O)[C@H](Cc2ccccc2)NC1=O`: the values for the Ki in test [1] and in test [2] were 3520 nM and 719 nM, respectively.

As for `N[C@H]1CCCC/C=C/C[C@@H](C(=O)NCc2ccccc2CC(=O)O)NC(=O)[C@H](Cc2ccc(O)cc2)NC1=O`, the Ki was determined as 133 nM in test [1] and 46.8 nM in test [2].

`CN1C(=O)[C@@H](N)CCC/C=C/CC[C@@H](C(=O)NCc2ccccc2)NC(=O)[C@@H]1Cc1ccc(O)cc1`: the Ki on Aminopeptidase N was greater than 100000 nM.

With `CN1C(=O)[C@@H](N)CCCC/C=C\C[C@@H](C(=O)NCc2ccccc2)NC(=O)[C@@H]1Cc1ccc(O)cc1`, the Ki on Aminopeptidase N is greater than 100000 nM.

On to `N[C@H]1CC/C=C\CC[C@@H](C(=O)NCc2ccccc2)NC(=O)[C@H](Cc2ccccc2)NC1=O`, for which the values for the Ki in test [1] and in test [2] were 3470 nM and 287 nM, respectively.

As to `N[C@H]1CC/C=C\CC[C@@H](C(=O)NCc2ccccc2CC(=O)O)NC(=O)[C@H](Cc2ccc(O)cc2)NC1=O`, the inhibition constant Ki in test [1] turned out to be 568 nM; in test [2], 24.8 nM.

For orientation: Ki means the dissociation constant of the complex between target and ligand, obtained from inhibition or displacement.

These data come from ChEMBL document CHEMBL1782022, “Potent macrocyclic inhibitors of insulin-regulated aminopeptidase (IRAP) by olefin ring-closing metathesis” (J Med Chem, 2011).
